Measured values: ChEMBL document CHEMBL1124321, “Design of potent linear alpha-melanotropin 4-10 analogues modified in positions 5 and 10” (J Med Chem, 1989)
Non-standard residues stand in square brackets, D forms with d. Residues, ends and D or L forms follow the SMILES beside them. Nle = CCCC[C@H](N)C(=O)O

Tests used:
[1] = system: lizard; assay: In vitro potency in lizard (Anolis carolinensis) skin bioassay relative to alpha-MSH; assay type: functional
Procedure, shortened: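 Isolated skins incubated in vitro with peptide across the full log dose-response range. Darkening from melanosome dispersion into melanophore dendrites is read as surface reflectance on a reflectometer and expressed as percent response versus the time-zero value. Each point is a mean ± SE of 6 or more skins. Potency is taken from the dose-response curves relative to α-MSH.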

[2] = system: Melanocyte-stimulating hormone receptor (Rana pipiens); assay: In vitro potency in frog (Rana pipiens) skin assay relative to alpha-MSH

Row | Structure (SMILES) | Activity [1] | Activity [2]
1 | CCCC[C@H](NC(C)=O)C(=O)N[C@@H](CCC(=O)O)C(=O)N[C@@H](Cc1c[nH]cn1)C(=O)N[C@@H](Cc1ccccc1)C(=O)N[C@@H](CCCN=C(N)N)C(=O)N[C@@H](Cc1c[nH]c2ccccc12)C(=O)N[C@@H](CCCCN)C(N)=O | 0.08 | 0.001
2 | CCCC[C@H](NC(C)=O)C(=O)N[C@@H](CC(=O)O)C(=O)N[C@@H](Cc1c[nH]cn1)C(=O)N[C@H](Cc1ccccc1)C(=O)N[C@@H](CCCN=C(N)N)C(=O)N[C@@H](Cc1c[nH]c2ccccc12)C(=O)N[C@@H](CCCN)C(N)=O | 10 | 0.9
3 | CCCC[C@H](NC(C)=O)C(=O)N[C@@H](CCC(=O)O)C(=O)N[C@@H](Cc1c[nH]cn1)C(=O)N[C@H](Cc1ccccc1)C(=O)N[C@@H](CCCN=C(N)N)C(=O)N[C@@H](Cc1c[nH]c2ccccc12)C(=O)N[C@@H](CCCN)C(N)=O | 8 | 0.6
4 | CCCC[C@H](NC(C)=O)C(=O)N[C@@H](CC(=O)O)C(=O)N[C@@H](Cc1c[nH]cn1)C(=O)N[C@H](Cc1ccccc1)C(=O)N[C@@H](CCCN=C(N)N)C(=O)N[C@@H](Cc1c[nH]c2ccccc12)C(=O)NCC(N)=O | 8 | 0.1
5 | CCCC[C@H](NC(C)=O)C(=O)N[C@@H](CCC(=O)O)C(=O)N[C@@H](Cc1c[nH]cn1)C(=O)N[C@H](Cc1ccccc1)C(=O)N[C@@H](CCCN=C(N)N)C(=O)N[C@@H](Cc1c[nH]c2ccccc12)C(=O)N[C@@H](CCCCN)C(=O)NCC(=O)N1CCC[C@H]1C(=O)N[C@H](C(N)=O)C(C)C (Ac-[Nle]EH[dF]RWKGPV-NH2) | 8 | 0.8
6 | CCCC[C@H](NC(=O)[C@H](CO)NC(=O)[C@H](Cc1ccc(O)cc1)NC(=O)[C@H](CO)NC(C)=O)C(=O)N[C@@H](CCC(=O)O)C(=O)N[C@@H](Cc1c[nH]cn1)C(=O)N[C@H](Cc1ccccc1)C(=O)N[C@@H](CCCN=C(N)N)C(=O)N[C@@H](Cc1c[nH]c2ccccc12)C(=O)N[C@@H](CCCCN)C(=O)NCC(=O)N1CCC[C@H]1C(=O)N[C@H](C(N)=O)C(C)C (Ac-SYS[Nle]EH[dF]RWKGPV-NH2) | 8 | 6
7 | CCCC[C@H](NC(C)=O)C(=O)N[C@@H](CCC(=O)O)C(=O)N[C@@H](Cc1c[nH]cn1)C(=O)N[C@H](Cc1ccccc1)C(=O)N[C@@H](CCCN=C(N)N)C(=O)N[C@@H](Cc1c[nH]c2ccccc12)C(=O)N[C@@H](CCN)C(N)=O | 10 | 0.9
8 | CCCC[C@H](NC(C)=O)C(=O)N[C@@H](CC(=O)O)C(=O)N[C@@H](Cc1c[nH]cn1)C(=O)N[C@H](Cc1ccccc1)C(=O)N[C@@H](CCCN=C(N)N)C(=O)N[C@@H](Cc1c[nH]c2ccccc12)C(=O)N[C@@H](CN)C(N)=O | 8 | 0.2
9 | CCCC[C@H](NC(=O)[C@H](CO)NC(=O)[C@H](Cc1ccc(O)cc1)NC(=O)[C@H](CO)NC(C)=O)C(=O)N[C@@H](CC(=O)O)C(=O)N[C@@H](Cc1c[nH]cn1)C(=O)N[C@H](Cc1ccccc1)C(=O)N[C@@H](CCCN=C(N)N)C(=O)N[C@@H](Cc1c[nH]c2ccccc12)C(=O)N[C@@H](CCCCN)C(=O)NCC(=O)N1CCC[C@H]1C(=O)N[C@H](C(N)=O)C(C)C (Ac-SYS[Nle]DH[dF]RWKGPV-NH2) | 8 | 9
10 | CCCC[C@H](NC(C)=O)C(=O)N[C@@H](CCC(=O)O)C(=O)N[C@@H](Cc1c[nH]cn1)C(=O)N[C@H](Cc1ccccc1)C(=O)N[C@@H](CCCN=C(N)N)C(=O)N[C@@H](Cc1c[nH]c2ccccc12)C(=O)N[C@@H](CCCCN)C(N)=O | 8 | 0.2
11 | CCCC[C@H](NC(C)=O)C(=O)N[C@@H](CC(=O)O)C(=O)N[C@@H](Cc1c[nH]cn1)C(=O)N[C@H](Cc1ccccc1)C(=O)N[C@@H](CCCN=C(N)N)C(=O)N[C@@H](Cc1c[nH]c2ccccc12)C(=O)N[C@@H](CCN)C(N)=O | 50 | 0.9
12 | CCCC[C@H](NC(C)=O)C(=O)N[C@@H](CC(=O)O)C(=O)N[C@@H](Cc1c[nH]cn1)C(=O)N[C@@H](Cc1ccccc1)C(=O)N[C@@H](CCCN=C(N)N)C(=O)N[C@@H](Cc1c[nH]c2ccccc12)C(=O)N[C@@H](CCCCN)C(N)=O | 0.08 | 
13 | CCCC[C@H](NC(C)=O)C(=O)N[C@@H](CC(=O)O)C(=O)N[C@@H](Cc1c[nH]cn1)C(=O)N[C@H](Cc1ccccc1)C(=O)N[C@@H](CCCN=C(N)N)C(=O)N[C@@H](Cc1c[nH]c2ccccc12)C(=O)N[C@@H](CCCCN)C(=O)NCC(=O)N1CCC[C@H]1C(=O)N[C@H](C(N)=O)C(C)C (Ac-[Nle]DH[dF]RWKGPV-NH2) | 10 | 1
14 | CCCC[C@H](NC(C)=O)C(=O)N[C@@H](CC(=O)O)C(=O)N[C@@H](Cc1c[nH]cn1)C(=O)N[C@H](Cc1ccccc1)C(=O)N[C@@H](CCCN=C(N)N)C(=O)N[C@@H](Cc1c[nH]c2ccccc12)C(=O)N[C@@H](CCCCN)C(N)=O | 8 | 
